Results as given in ChEMBL document CHEMBL1153353, “Probing of the cis-5-phenyl proline scaffold as a platform for the synthesis of mechanism-based inhibitors of the Staphylococcus aureus sortase SrtA isoform” (Bioorg Med Chem, 2009).
Calls of active or inactive are those of the source. No cut-off for these calls is given here.

Target: T1, Sortase A (Staphylococcus aureus) (UniProt Q9S446)
T1 sequence (whole entry): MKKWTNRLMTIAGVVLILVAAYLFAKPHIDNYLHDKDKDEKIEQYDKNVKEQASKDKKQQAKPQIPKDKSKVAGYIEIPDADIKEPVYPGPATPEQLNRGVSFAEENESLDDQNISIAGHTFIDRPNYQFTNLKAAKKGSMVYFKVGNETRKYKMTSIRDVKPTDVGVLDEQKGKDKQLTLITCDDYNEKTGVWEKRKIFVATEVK
Assay: Inhibition of 6-His tagged Staphylococcus aureus recombinant sortase delta N24 expressed in Escherichia coli BL21 (DE3) at 1 mM
Summary of the method: (§1)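 His6-SrtAΔN24 (1 μM) was pre-incubated with inhibitor for 30 min at 37°C in 300 mM Tris pH 7.5, 150 mM NaCl, 5 mM CaCl2, 0.1% CHAPS and 2% DMSO. The reaction was started with 2 mM Abz-LPETG-Dap(DNP)-NH2 plus 2 mM NH2-Gly5-OH, run 30 min at 37°C, and quenched with 1.2 M HCl. Substrate and product were separated by reverse-phase HPLC and read at 355 nm. Percent substrate conversion came from peak areas.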

| SMILES | inhibition [%] |
| --- | --- |
| Cc1cn(C[C@@H]2C[C@H](C#N)[C@H](c3ccccc3)N2C)c(=O)[nH]c1=O (racemic) | 6 |

Target: T2, Sortase A (Staphylococcus aureus, UniProt Q9S446)
T2 sequence (Q9S446 whole entry): T1 sequence (whole entry)
Assay: Inhibition of 6-His tagged Staphylococcus aureus recombinant sortase delta N24 expressed in Escherichia coli BL21 (DE3)
Summary of the method: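 N-terminally His6-tagged SrtA lacking residues 1-24, Ni-chelate purified. 1 μM enzyme pre-incubated with inhibitor 30 min at 37°C, then 2 mM Abz-LPETG-Dap(DNP)-NH2 plus 2 mM NH2-Gly5-OH added. Buffer: 300 mM Tris pH 7.5, 150 mM NaCl, 5 mM CaCl2, 0.1% CHAPS, 2% DMSO. Ran 30 min at 37°C, HCl-quenched. Reverse-phase HPLC at 355 nm gave substrate-to-product conversion, relative to uninhibited controls.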

| SMILES | IC50 [µM] |
| --- | --- |
| C=CS(=O)(=O)[C@H]1C[C@]2(C(=O)OC)CCC(=O)N2[C@H]1c1cccnc1 (racemic) | 2470 |
| C=CS(=O)(=O)[C@H]1C[C@]2(C(=O)OC)CCC(=O)N2[C@H]1c1ccc(OC)c(OC)c1 (racemic) | 2680 |
| C=CS(=O)(=O)[C@H]1C[C@@H](C(=O)OC)N[C@H]1c1ccccc1F (racemic) | 1320 |
| C=CS(=O)(=O)[C@H]1C[C@@H](C(=O)OC)N[C@H]1c1cccc(F)c1 (racemic) | 1040 |
| C=CS(=O)(=O)c1ccccc1 [(ETHENYLSULFONYL)BENZENE] | 736 |
| CN(C)C(=N)N.O=C(NCCSSCCNC(=O)/C(Cc1ccc(S(=O)(=O)O)c(Br)c1)=N/O)/C(Cc1ccc(O)c(Br)c1)=N/O | 48.3 |
| COc1cc(/C=C/C(=O)CC(=O)/C=C/c2ccc(O)c(OC)c2)ccc1O [CURCUMIN] | 37.5 |
| C=CS(=O)(=O)[C@H]1C[C@@](CCC(=O)OC)(C(=O)OC)N[C@H]1c1ccc(OC)c(OC)c1 (racemic) | > 5000 |
| C=CS(=O)(=O)[C@H]1C[C@@H](C(=O)OC)N[C@H]1c1ccccc1 (racemic) | 850 |
| C=CS(=O)(=O)[C@H]1C[C@@](CCC(=O)OC)(C(=O)OC)N[C@H]1c1cccnc1 (racemic) | 1860 |
| C=CS(=O)(=O)[C@H]1C[C@]2(C(=O)OC)CCC(=O)N2[C@H]1c1ccccc1 (racemic) | 2200 |
| O=c1c(O)c(-c2ccc(O)cc2O)oc2cc(O)cc(O)c12 [MORIN] | 37.4 |

Target: T1, Sortase A (Staphylococcus aureus)
Assay: Inhibition of 6-His tagged Staphylococcus aureus recombinant sortase delta N24 expressed in Escherichia coli BL21 (DE3) at 5 mM
Summary of the method: as §1

| SMILES | inhibition [%] | Activity |
| --- | --- | --- |
| COC(=O)[C@@H]1C[C@H](C#N)[C@H](c2ccccc2F)N1C (racemic) | 20 |  |
| COC(=O)[C@@H]1C[C@H](C#N)[C@H](c2cccc(F)c2F)N1 (racemic) |  | inactive |
| COC(=O)[C@]1(C)C[C@H](C#N)[C@H](c2ccccc2C)N1 (racemic) |  | inactive |
| C=CS(=O)(=O)[C@H]1C[C@@H](C(=O)OC)N[C@H]1c1ccccc1F (racemic) |  | Active |
| COC(=O)[C@]1(C)C[C@@H](C#N)[C@H](c2ccccc2Cl)N1 (racemic) |  | inactive |
| COC(=O)[C@]1(C)C[C@@H](C#N)[C@H](c2ccccc2C)N1 (racemic) |  | inactive |
| C=CS(=O)(=O)[C@H]1C[C@@H](C(=O)OC)N[C@H]1c1cccc(F)c1 (racemic) |  | Active |
| COC(=O)[C@]1(C)C[C@H](C#N)[C@H](c2ccccc2Cl)N1C (racemic) | 20 |  |
| COC(=O)[C@@H]1C[C@H](C#N)[C@H](c2cccc(F)c2F)N1C (racemic) |  | inactive |
| COC(=O)[C@@H]1C[C@@H](C#N)[C@H](c2cccc(F)c2F)N1 (racemic) |  | inactive |
| COC(=O)[C@@H]1C[C@H](C#N)[C@H](c2cccc(Cl)c2)N1 (racemic) | 20 |  |
| COC(=O)[C@]1(C)C[C@H](C#N)[C@H](c2ccccc2Cl)N1 (racemic) |  | inactive |
| COC(=O)[C@@H]1C[C@H](C#N)[C@H](c2ccccc2)N1C (racemic) |  | inactive |
| COC(=O)[C@@H]1C[C@@H](C#N)[C@H](c2cccc(F)c2)N1 (racemic) |  | inactive |
| COC(=O)[C@]1(C)C[C@H](C#N)[C@H](c2ccccc2C)N1C (racemic) |  | inactive |
| C=CS(=O)(=O)[C@H]1C[C@@H](C(=O)OC)N[C@H]1c1ccccc1 (racemic) |  | Active |
| COC(=O)[C@]1(C)C[C@H](C#N)[C@H](c2ccc(Cl)cc2)N1 (racemic) |  | inactive |
| COC(=O)[C@@H]1C[C@@H](C#N)[C@H](c2cccc(Cl)c2)N1 (racemic) |  | inactive |
| COC(=O)[C@@H]1C[C@@H](C#N)[C@H](c2ccccc2)N1 (racemic) | 20 |  |
| COC(=O)[C@@H]1C[C@@H](C#N)[C@H](c2ccccc2F)N1 (racemic) | 20 |  |
| COC(=O)[C@@H]1C[C@H](C#N)[C@H](c2ccccc2F)N1 (racemic) | 20 |  |
| COC(=O)[C@@H]1C[C@H](C#N)[C@H](c2ccccc2)N1 (racemic) |  | inactive |
| COC(=O)[C@]1(C)C[C@@H](C#N)[C@H](c2ccc(Cl)cc2)N1 (racemic) |  | inactive |
| COC(=O)[C@@H]1C[C@H](C#N)[C@H](c2cccc(F)c2)N1 (racemic) |  | inactive |
| Cc1cn(C[C@@H]2C[C@H](C#N)[C@H](c3ccccc3)N2C)c(=O)[nH]c1=O (racemic) |  | inactive |
